In ChEMBL document CHEMBL4014306, “Pyrazolopyrimidines as Potent Stimulators for Transient Receptor Potential Canonical 3/6/7 Channels” (J Med Chem, 2017):
The source made the active and inactive calls. The rule behind the calls is not given here.

Experiments:
[1] = molecular target: T1, Transient receptor potential cation channel subfamily M member 5 (Homo sapiens) (UniProt Q9NZQ8); test: Agonist activity at human TRPM5 expressed in HEK293 cells assessed as induction of membrane depolarization at 33 uM measured for 2.5 mins by FLIPR membrane potential dye-based fluorescence assay; type: cell-based
T1 sequence (whole entry): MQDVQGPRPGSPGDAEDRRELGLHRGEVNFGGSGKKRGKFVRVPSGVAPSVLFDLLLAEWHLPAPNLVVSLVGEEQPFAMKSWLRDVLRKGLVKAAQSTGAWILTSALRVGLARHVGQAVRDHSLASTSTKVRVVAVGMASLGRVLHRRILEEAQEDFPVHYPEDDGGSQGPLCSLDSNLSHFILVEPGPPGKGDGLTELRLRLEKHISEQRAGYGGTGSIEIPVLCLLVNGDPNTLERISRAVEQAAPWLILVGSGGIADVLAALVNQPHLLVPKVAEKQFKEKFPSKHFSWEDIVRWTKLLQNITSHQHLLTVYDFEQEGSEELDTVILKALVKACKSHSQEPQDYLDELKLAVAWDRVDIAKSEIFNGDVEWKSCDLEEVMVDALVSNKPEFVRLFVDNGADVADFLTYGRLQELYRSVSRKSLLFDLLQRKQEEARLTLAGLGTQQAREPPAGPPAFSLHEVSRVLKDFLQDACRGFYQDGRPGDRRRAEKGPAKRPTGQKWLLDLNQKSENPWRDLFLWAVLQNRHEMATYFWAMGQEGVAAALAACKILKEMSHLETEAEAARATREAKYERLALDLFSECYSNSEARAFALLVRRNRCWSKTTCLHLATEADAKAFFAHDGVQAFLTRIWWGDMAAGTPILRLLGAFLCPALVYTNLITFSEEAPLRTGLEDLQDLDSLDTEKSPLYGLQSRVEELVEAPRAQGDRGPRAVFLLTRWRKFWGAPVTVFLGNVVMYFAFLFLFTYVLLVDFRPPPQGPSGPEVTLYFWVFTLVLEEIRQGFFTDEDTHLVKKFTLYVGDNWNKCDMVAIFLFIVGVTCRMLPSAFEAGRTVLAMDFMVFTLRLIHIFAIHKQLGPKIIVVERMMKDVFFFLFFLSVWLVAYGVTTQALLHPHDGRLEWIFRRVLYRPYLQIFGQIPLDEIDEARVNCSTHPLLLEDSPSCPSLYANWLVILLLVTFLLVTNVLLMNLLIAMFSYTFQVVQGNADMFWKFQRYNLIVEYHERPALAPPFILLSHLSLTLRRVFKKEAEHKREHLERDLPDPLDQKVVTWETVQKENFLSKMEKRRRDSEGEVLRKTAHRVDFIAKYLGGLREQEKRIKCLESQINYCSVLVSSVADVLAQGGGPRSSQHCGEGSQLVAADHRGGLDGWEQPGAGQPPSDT

[2] = molecular target: T2, Short transient receptor potential channel 4 (Mus musculus) (UniProt Q9QUQ5); test: Inhibition of mouse TRPC4beta expressed in HEK293 cells co-expressing MOR assessed as decrease in DAMGO-evoked membrane depolarization at 22 uM preincubated for 2 mins followed by DAMGO addition measured for 2.5 mins by FLIPR membrane potential dye-based fluorescence assay relative to control; type: cell-based
T2 sequence (whole entry): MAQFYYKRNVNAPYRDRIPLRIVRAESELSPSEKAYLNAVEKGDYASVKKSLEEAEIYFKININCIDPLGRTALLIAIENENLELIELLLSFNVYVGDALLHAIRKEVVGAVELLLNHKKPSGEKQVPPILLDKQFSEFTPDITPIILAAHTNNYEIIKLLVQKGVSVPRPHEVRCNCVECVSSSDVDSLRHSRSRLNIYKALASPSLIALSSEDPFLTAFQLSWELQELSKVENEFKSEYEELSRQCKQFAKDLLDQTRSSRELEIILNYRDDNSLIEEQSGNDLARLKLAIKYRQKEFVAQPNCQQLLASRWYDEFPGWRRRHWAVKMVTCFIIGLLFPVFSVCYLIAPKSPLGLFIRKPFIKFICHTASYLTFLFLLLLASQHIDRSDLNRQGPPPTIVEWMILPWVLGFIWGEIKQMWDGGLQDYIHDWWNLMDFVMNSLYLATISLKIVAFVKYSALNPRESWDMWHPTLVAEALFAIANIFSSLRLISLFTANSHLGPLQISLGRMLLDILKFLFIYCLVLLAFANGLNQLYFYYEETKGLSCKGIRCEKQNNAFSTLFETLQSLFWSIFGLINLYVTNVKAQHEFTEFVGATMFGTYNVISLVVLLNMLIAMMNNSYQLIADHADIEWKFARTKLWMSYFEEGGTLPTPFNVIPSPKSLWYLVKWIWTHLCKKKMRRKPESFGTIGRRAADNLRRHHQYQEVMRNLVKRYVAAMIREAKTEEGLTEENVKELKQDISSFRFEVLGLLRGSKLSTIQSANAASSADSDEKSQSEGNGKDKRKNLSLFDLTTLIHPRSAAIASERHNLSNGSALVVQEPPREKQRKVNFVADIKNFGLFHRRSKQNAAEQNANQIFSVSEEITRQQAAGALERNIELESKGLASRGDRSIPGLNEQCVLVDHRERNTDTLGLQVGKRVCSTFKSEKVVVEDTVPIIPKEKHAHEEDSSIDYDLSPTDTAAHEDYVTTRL
How it was run: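 Same TRP panel as for the stimulation tests, with FMP dye for TRPC4 and M5 and Fluo8-AM for TRPA1, V1 and M8. Compound applied for 2 min before the channel agonist (TRPC4: 1 μM DAMGO). Inhibition of the agonist response measured on a FlexStation at 32 °C.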

SMILES	Activity [1]	inhibition [2]
CCOC(=O)N1CCC(c2cc(O)n3nc(C)c(-c4ccc(F)cc4)c3n2)CC1	inactive	–
Cc1nn2c(O)cc(C3CCN(C(=O)OCc4ccccc4)CC3)nc2c1-c1ccc(Cl)cc1	inactive	–
Cc1nn2c(O)cc(C3CCN(C(=O)OCc4ccccc4)CC3)nc2c1-c1ccc(F)cc1	inactive	13%
CCOC(=O)N1CCC(c2cc(O)n3nc(C)c(-c4ccc(C(F)(F)F)cc4)c3n2)CC1	inactive	33%
